Here are results for ten compounds from ChEMBL document CHEMBL1828554, “3,5-dimethylisoxazoles act as acetyl-lysine-mimetic bromodomain ligands” (J Med Chem, 2011).

Assay [1] deals with Bromodomain-containing protein 3 (Homo sapiens) (UniProt Q15059). As to the kind of experiment: Binding affinity to first bromodomain of BRD3 assessed as change in melting temperature at 100 uM by differential scanning fluorimetry. The gist of the method:
(§1)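 Thermal shift by differential scanning fluorimetry on a real-time PCR instrument. Bromodomain protein at 2 μM, compound at 100 μM, in 10 mM HEPES pH 7.5, 500 mM NaCl with SyproOrange dye diluted 1:1000. The observed melting temperature shift was measured in duplicate, and the average was reported.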
On the technique in general: DSF heats the sample and reads unfolding from a dye or from intrinsic fluorescence.

Assay [2] addresses Bromodomain testis-specific protein (Homo sapiens) (UniProt Q58F21). As to the kind of experiment: Binding affinity to BRDT assessed as change in melting temperature at 100 uM by differential scanning fluorimetry. The gist of the method:
as §1

In assay [3] the target is T1, CREB-binding protein (Homo sapiens, UniProt Q92793). The assay can be described thus: Binding affinity to CREBBP assessed as change in melting temperature at 100 uM by differential scanning fluorimetry. In outline: as §1
The target in assay [4] is Bromodomain-containing protein 3 (Homo sapiens) (UniProt Q15059). The assay can be described thus: Binding affinity to second bromodomain of BRD3 assessed as change in melting temperature at 100 uM by differential scanning fluorimetry. The gist of the method: as §1
Sequence of Bromodomain-containing protein 3 (Homo sapiens) (Q15059 2-726 limits assumed): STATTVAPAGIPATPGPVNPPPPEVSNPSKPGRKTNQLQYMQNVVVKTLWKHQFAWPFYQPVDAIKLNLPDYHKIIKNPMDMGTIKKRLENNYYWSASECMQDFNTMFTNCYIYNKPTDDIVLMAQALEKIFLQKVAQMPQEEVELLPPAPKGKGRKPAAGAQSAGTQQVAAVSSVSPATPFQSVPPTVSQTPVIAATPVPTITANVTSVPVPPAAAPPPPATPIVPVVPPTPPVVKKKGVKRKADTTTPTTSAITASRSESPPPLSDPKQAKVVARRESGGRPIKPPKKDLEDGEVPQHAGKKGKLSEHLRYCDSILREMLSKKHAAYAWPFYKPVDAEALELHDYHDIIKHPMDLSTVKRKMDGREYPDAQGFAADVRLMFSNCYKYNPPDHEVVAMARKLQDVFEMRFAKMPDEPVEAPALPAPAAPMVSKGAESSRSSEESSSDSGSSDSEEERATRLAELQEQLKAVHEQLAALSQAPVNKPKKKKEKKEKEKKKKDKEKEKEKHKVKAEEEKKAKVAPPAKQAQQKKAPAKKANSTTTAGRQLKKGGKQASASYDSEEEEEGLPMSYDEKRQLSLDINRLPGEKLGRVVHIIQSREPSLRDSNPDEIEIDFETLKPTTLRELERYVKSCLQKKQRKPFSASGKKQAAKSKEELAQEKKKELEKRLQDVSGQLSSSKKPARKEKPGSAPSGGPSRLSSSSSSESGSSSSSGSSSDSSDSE
The target of assay [5] is T2, Bromodomain-containing protein 2 (Homo sapiens, UniProt P25440). As to the kind of experiment: Binding affinity to second bromodomain of BRD2 assessed as change in melting temperature at 100 uM by differential scanning fluorimetry. The gist of the method: as §1
Target sequence in this assay (P25440 whole entry, looked up): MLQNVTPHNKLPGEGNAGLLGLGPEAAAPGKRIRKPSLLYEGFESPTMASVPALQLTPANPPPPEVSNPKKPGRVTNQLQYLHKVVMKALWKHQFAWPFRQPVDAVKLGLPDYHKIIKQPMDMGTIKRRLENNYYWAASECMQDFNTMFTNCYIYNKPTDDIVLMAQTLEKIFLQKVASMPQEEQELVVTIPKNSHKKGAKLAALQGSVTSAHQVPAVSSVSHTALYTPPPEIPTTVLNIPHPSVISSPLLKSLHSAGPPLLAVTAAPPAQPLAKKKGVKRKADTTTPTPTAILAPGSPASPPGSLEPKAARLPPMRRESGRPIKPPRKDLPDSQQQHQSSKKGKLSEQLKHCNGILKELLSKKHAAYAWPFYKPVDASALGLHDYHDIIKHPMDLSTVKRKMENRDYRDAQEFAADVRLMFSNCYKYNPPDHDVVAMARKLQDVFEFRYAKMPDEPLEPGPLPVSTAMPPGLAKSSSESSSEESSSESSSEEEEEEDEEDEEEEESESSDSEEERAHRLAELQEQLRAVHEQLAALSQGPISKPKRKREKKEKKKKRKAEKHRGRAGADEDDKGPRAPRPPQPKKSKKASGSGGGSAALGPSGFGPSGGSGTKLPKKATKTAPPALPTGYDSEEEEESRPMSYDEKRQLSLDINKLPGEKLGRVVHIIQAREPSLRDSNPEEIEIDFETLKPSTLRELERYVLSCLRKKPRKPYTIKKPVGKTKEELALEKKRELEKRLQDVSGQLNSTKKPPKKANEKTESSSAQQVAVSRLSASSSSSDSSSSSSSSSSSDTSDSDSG
In assay [6] the target is T1, CREB-binding protein. The assay can be described thus: Displacement of H3K56Ac from human CREBBP by peptide displacement assay.
Assay [7] concerns the target T3, Bromodomain-containing protein 4 (Homo sapiens, UniProt O60885). As to the kind of experiment: Binding affinity to first bromodomain of BRD4 assessed as change in melting temperature at 100 uM by differential scanning fluorimetry. In outline: as §1
Assay [8] has as its target T3, Bromodomain-containing protein 4. As to the kind of experiment: Displacement of H4Ac4 peptide from first bromodomain of human BRD4 by peptide displacement assay. In outline: (§2)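 AlphaScreen displacement of a biotinylated tetra-acetylated H4 peptide (SGRGK(Ac)GGK(Ac)GLGK(Ac)GGAK(Ac)RHRK(Biotin)) from the bromodomain. Run in duplicate on one plate.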
A short description of assay [9]: Binding affinity to LOC93349 assessed as change in melting temperature at 100 uM by differential scanning fluorimetry. In outline:
as §1

Assay [10] has as its target T2, Bromodomain-containing protein 2. As to the kind of experiment: Displacement of H4Ac4 peptide from first bromodomain of human BRD2 by peptide displacement assay. The gist of the method:
as §2

Assay [11] concerns the target Protein polybromo-1 (Homo sapiens) (UniProt Q86U86). As to the kind of experiment: Binding affinity to PB1 assessed as change in melting temperature at 100 uM by differential scanning fluorimetry. The gist of the method: as §1
For assay [12], the target named is Histone acetyltransferase KAT2B (Homo sapiens) (UniProt Q92831). As to the kind of experiment: Binding affinity to PCAF assessed as change in melting temperature at 100 uM by differential scanning fluorimetry. In outline:
as §1

Assay [13] has as its target T2, Bromodomain-containing protein 2. The assay can be described thus: Binding affinity to first bromodomain of BRD2 assessed as change in melting temperature at 100 uM by differential scanning fluorimetry. In outline: as §1
Target sequence in this assay (P25440 whole entry, looked up): as above
The target of assay [14] is T4, Bromodomain adjacent to zinc finger domain protein 2B (Homo sapiens, UniProt Q9UIF8). The assay can be described thus: Binding affinity to BAZ2B assessed as change in melting temperature at 100 uM by differential scanning fluorimetry. In outline: as §1
T4 sequence (Q9UIF8 whole entry, the tested form may be a part): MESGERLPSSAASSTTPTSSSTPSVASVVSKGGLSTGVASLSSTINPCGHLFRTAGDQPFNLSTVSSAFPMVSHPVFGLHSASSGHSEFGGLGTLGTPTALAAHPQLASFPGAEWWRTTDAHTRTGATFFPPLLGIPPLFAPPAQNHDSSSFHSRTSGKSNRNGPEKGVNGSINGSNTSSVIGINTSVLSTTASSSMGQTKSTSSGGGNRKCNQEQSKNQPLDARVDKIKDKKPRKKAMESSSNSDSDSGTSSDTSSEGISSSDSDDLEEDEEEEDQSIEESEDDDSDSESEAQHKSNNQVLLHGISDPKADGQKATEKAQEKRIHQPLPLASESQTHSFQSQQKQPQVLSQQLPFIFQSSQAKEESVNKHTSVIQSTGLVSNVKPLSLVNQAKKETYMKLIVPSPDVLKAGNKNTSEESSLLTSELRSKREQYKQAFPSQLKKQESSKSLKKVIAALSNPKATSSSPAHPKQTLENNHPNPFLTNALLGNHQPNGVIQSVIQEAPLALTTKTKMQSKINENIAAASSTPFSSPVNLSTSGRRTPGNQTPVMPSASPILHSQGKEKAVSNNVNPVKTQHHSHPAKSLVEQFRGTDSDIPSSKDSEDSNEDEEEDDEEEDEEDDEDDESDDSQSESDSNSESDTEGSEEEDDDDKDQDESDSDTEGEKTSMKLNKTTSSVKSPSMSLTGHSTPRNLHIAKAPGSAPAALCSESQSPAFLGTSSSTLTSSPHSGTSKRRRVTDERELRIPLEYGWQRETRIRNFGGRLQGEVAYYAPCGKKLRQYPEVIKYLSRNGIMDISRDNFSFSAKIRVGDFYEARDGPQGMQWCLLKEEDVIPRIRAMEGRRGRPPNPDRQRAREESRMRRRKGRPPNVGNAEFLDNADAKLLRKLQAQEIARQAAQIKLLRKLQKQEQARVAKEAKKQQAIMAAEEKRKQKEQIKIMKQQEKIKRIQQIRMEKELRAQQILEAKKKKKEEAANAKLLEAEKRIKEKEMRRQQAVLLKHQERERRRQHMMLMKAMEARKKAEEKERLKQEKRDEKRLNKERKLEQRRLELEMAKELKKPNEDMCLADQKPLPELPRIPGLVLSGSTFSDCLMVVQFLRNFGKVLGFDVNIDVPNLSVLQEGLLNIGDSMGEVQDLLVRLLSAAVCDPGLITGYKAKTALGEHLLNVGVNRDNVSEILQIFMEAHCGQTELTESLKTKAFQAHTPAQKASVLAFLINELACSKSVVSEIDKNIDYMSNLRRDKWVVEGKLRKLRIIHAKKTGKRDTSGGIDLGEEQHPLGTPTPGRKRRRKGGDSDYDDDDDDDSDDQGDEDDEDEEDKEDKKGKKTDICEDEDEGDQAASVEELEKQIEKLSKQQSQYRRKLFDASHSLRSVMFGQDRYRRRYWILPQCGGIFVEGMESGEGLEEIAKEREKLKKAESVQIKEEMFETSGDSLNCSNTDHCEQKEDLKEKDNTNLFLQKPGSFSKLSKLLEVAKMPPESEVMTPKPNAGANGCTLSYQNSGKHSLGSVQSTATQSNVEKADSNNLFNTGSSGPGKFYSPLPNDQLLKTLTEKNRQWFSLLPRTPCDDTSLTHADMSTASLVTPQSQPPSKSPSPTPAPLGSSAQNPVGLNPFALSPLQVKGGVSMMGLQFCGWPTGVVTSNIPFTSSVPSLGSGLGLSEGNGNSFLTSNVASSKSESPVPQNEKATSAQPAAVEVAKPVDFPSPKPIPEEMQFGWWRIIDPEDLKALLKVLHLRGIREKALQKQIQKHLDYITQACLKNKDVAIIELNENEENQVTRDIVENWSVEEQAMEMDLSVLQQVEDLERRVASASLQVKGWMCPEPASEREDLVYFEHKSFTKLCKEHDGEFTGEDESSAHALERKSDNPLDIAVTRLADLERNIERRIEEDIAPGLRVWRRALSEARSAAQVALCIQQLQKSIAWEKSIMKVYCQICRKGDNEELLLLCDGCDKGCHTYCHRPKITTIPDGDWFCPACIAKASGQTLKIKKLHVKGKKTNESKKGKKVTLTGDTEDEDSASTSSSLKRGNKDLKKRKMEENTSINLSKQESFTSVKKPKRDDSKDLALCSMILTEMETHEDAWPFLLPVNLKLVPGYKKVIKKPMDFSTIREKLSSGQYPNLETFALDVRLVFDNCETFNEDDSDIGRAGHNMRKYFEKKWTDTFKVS
Assay [15] deals with T3, Bromodomain-containing protein 4. The assay can be described thus: Binding affinity to second bromodomain of BRD4 assessed as change in melting temperature at 100 uM by differential scanning fluorimetry. The gist of the method:
as §1

Assay [16] addresses T1, CREB-binding protein. The assay can be described thus: Inhibition of CREBBP. The gist of the method: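 AlphaScreen peptide-displacement assay with the CREBBP bromodomain, using a biotinylated H3K56Ac histone peptide as the displaced ligand. Each concentration was run in duplicate on the same plate. IC50 was obtained by sigmoidal curve fitting of the duplicate data and reported with 95% confidence intervals, taken from a single assay.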

Assay [17] concerns the target T4, Bromodomain adjacent to zinc finger domain protein 2B. As to the kind of experiment: Inhibition of BAZ2B.

Each structure is given as a SMILES string.

Sequence of Histone acetyltransferase KAT2B (Homo sapiens) (Q92831 whole entry, looked up): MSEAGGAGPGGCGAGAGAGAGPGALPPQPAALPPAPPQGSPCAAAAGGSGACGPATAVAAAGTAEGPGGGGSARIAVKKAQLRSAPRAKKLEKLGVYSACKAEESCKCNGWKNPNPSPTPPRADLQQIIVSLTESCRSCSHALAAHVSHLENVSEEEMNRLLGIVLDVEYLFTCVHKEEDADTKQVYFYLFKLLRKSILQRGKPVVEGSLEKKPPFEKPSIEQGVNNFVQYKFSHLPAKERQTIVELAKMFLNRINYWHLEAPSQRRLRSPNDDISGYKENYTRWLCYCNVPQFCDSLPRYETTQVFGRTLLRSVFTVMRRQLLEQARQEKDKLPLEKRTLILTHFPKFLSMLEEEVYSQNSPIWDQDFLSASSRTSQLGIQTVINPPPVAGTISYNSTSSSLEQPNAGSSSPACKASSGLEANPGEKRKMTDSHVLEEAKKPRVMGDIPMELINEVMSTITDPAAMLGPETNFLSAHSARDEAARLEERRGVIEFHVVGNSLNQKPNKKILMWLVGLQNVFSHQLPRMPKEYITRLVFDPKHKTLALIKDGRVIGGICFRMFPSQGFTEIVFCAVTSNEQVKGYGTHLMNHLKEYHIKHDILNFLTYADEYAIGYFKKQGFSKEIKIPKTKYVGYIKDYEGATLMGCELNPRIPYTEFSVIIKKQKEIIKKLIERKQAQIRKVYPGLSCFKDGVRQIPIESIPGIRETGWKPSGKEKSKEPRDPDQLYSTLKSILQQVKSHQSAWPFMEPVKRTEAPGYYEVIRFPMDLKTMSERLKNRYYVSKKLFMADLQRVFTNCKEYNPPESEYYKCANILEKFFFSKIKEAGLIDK

Regarding `CCOc1cc(C(=O)O)cc(-c2c(C)noc2C)c1`, the ΔTm (usually the change in melting temperature against a reference sample) is 2.2 °C in assay [1]; -0.8 °C in assay [2]; 2.9 °C in [3]; 2.6 °C in assay [4]; 2.5 °C in [5]; 2.3 °C in assay [7]. Besides, the ΔTm in assay [9] was -1.2 °C; in [11] it was -0.1 °C; in assay [12], -0.5 °C; in assay [13], 1.1 °C; in [14] it was -0.1 °C; in assay [15], 2.2 °C. Moreover, the IC50 – broadly, the concentration that inhibits the measured activity by half – came to 32.2 µM in assay [6], 51.2 µM in [8] and 28.2 µM in assay [10].

Take `CN1CCCC1=O` [METHYLPYRROLIDONE]: the IC50 in assay [16] is 2300 µM; in [17], 34000 µM.

For the compound `CCOc1cc(-c2c(C)noc2C)cc(C(C)O)c1` (racemic), the ΔTm in assay [1] turned out to be 8.5 °C; in assay [2] it was 3.5 °C; in assay [3] it was 4 °C; in assay [4] it was 8.9 °C; in [5], 8.3 °C; in assay [7], 8.5 °C. In addition, the ΔTm in [9] is -0.9 °C; in assay [11], 0 °C; in [13], 6.1 °C; in assay [15], 8 °C. Moreover, the IC50 in [6] worked out at 28.1 µM; in [8] it was 4.8 µM; in [10], 1.6 µM.

Turning to `CCOc1cccc(-c2c(C)noc2C)c1`, the ΔTm was 2.7 °C in assay [1]; -0.4 °C in [2]; 0.7 °C in assay [3]; 4.2 °C in [4]; 3.7 °C in assay [5]; 2.8 °C in assay [7]. Moreover, the ΔTm in assay [9] is -0.9 °C; in assay [11], -0.2 °C; in assay [13] it was 1.3 °C; in [15] it was 4 °C. Besides, the IC50 in assay [6] stood at 86.9 µM; in assay [8], 23.2 µM; in assay [10], 7.4 µM.

As to `CCOC(=O)c1cc(OCC)cc(-c2c(C)noc2C)c1`, the ΔTm in [1] is 3.6 °C; in assay [2], 1.1 °C; in assay [3], -0.2 °C; in assay [4], 3.8 °C; in assay [5], 3.3 °C; in assay [7] it was 3.7 °C. Also, the ΔTm in [9] was -0.2 °C; in assay [11], -0.1 °C; in assay [13], 2.3 °C; in [15], 3.8 °C. In addition, the IC50 in [6] is 49.4 µM; in assay [8] it was 7.7 µM; in [10], 3.3 µM.

Consider `Cc1noc(C)c1-c1ccc2c(c1)CN(C)C(=O)N2`, for which the ΔTm in assay [1] turned out to be 7.2 °C; in assay [2], 3.2 °C; in assay [3] it was 3.8 °C; in [4] it was 6.8 °C; in assay [5], 6.2 °C; in [7] it was 8 °C. The results for the ΔTm in assay [9], in assay [11] and in assay [13] were -0.2 °C, 0.7 °C and 5.4 °C, respectively. The compound further yielded an IC50 in assay [6] of 3.4 µM.

On to `Cc1noc(C)c1-c1cccc(C(C)O)c1` (racemic), for which the ΔTm is 5.3 °C in assay [1]; 1.6 °C in assay [2]; 1.5 °C in assay [3]; 6.5 °C in assay [4]; 5.6 °C in assay [5]; 5.4 °C in [7]. Also, the ΔTm in assay [9] was -0.8 °C; in [11] it was 0.2 °C; in assay [12] it was 0 °C; in [13], 3.3 °C; in assay [14], 0.2 °C; in assay [15] it was 6.3 °C. The IC50 is 45.4 µM in assay [6], 9.7 µM in assay [8] and 4.2 µM in assay [10].

With `Cc1noc(C)c1-c1ccccc1`, the ΔTm in assay [1] amounted to 1.6 °C; in [2] it was 0 °C; in [3], 0.6 °C; in assay [4] it was 1.9 °C; in assay [5], 2.1 °C; in assay [7] it was 2 °C. Further, the ΔTm in assay [9] was -0.6 °C; in assay [11], 0 °C; in assay [12] it was -0.8 °C; in assay [13], 0.9 °C; in assay [14], -0.1 °C; in assay [15], 2.6 °C. Besides, the IC50 is more than 200 µM in assay [6], 84.2 µM in assay [8] and 34.3 µM in [10].

Regarding `CC(=O)c1cccc(-c2c(C)noc2C)c1`, the ΔTm is 2 °C in [1]; -0.2 °C in assay [2]; 1.2 °C in [3]; 2.9 °C in [4]; 2.6 °C in [5]; 2.1 °C in [7]. Moreover, the ΔTm in assay [9] is -0.9 °C; in [11] it was -0.3 °C; in assay [13] it was 1.3 °C; in assay [15], 1.9 °C. In addition, the IC50 was found to be 55.7 µM in [6], 24.6 µM in [8] and 6 µM in assay [10].

With `CCOc1cc(C(C)=O)cc(-c2c(C)noc2C)c1`, the ΔTm in assay [1] was 4.8 °C; in assay [3], 3.4 °C; in assay [4], 6 °C; in assay [5], 5.3 °C; in assay [7] it was 5.1 °C; in [9] it was -1 °C. Besides, the values for the ΔTm in [11], in assay [13] and in [15] were -0.3 °C, 3.2 °C and 6.5 °C, respectively. In addition, the figures for the IC50 in [6], in assay [8] and in assay [10] were 12.9 µM, 7.5 µM and 2.3 µM, respectively.
